Experimental data taken from ChEMBL document CHEMBL1132574, “Metallopeptidase inhibitors of tetanus toxin: A combinatorial approach” (J Med Chem, 1999).

Target: T1, Tetanus toxin (Clostridium tetani (strain Massachusetts / E88), UniProt P04958)
T1 sequence (P04958 whole entry): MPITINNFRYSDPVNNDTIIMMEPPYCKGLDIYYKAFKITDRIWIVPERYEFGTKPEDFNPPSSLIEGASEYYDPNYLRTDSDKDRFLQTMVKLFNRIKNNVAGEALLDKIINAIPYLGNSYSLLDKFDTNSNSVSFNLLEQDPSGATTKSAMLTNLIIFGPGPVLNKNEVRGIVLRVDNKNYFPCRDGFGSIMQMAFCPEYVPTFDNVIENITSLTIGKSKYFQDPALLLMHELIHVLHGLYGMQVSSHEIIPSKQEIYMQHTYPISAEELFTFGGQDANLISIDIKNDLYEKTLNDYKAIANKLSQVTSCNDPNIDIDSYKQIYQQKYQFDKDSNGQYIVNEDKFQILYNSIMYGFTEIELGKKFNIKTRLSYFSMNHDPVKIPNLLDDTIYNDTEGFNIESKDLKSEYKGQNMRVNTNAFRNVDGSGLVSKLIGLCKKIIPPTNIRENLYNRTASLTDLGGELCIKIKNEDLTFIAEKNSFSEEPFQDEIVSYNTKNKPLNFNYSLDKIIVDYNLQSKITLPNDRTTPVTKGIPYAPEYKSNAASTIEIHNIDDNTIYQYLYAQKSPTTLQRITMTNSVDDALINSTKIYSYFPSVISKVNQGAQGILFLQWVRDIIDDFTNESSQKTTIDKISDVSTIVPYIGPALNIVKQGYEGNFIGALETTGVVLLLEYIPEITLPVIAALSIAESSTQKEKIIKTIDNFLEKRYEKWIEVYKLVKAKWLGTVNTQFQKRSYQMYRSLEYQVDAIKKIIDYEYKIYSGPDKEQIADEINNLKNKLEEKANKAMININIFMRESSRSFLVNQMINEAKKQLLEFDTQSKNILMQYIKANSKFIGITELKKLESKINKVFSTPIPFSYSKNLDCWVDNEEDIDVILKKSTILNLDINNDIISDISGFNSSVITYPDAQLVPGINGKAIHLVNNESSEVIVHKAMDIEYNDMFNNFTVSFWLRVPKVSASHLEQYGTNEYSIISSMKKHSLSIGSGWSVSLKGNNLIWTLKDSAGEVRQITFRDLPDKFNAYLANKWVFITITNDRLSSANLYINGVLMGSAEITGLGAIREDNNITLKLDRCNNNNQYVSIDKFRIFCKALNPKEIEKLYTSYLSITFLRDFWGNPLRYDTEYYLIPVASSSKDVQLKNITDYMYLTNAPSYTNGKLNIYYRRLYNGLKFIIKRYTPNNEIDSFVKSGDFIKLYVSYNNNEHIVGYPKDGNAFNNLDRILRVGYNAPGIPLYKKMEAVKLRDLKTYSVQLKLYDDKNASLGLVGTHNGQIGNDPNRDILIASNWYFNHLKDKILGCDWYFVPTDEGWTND
Test: Inhibition of tetanus neurotoxin (TeNt)
Outline: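 TeNt metallopeptidase activity on the fluorescent substrate [Pya⁸⁸]S39-88 (40, 50, 66, 100, 200 μM) in 20 mM Hepes pH 7.4, 100 mM NaCl, 0.1 mM DTT at 37 °C. Inhibitor absent or at 1, 10, 33, 100 μM. Rate read by RP-HPLC as the appearance of fluorescent product [Pya⁸⁸]S77-88. Lineweaver–Burk analysis; mean of three independent experiments in triplicate.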

Row | Compound | Ki [µM]
1 | N[C@@H](CS)CCS(N)(=O)=O | 100
2 | N[C@H](c1cccc(S(N)(=O)=O)c1)[C@H](S)C(=O)N[C@@H](Cc1ccc(O)cc1)C(=O)N[C@@H](Cc1c[nH]cn1)C(=O)NCc1ccccc1 | 4
3 | C[C@@H](O)[C@H](NC(=O)[C@H](CCC(=O)O)NC(=O)[C@@H](Cc1ccccc1)NC(=O)C(S)[C@@H](N)CCC(=O)ON)C(=O)N[C@@H](CO)C(=O)O (mixture of isomers) | 80
4 | NC(CS)c1cccc(S(N)(=O)=O)c1 (stereo not drawn) | 35
5 | N[C@@H](c1cccc(S(N)(=O)=O)c1)[C@H](S)C(=O)N[C@@H](Cc1ccc(O)cc1)C(=O)N[C@@H](Cc1c[nH]cn1)C(=O)NCc1ccccc1 | 9.6
6 | N[C@@H](CCS(N)(=O)=O)[C@@H](S)C(=O)N[C@@H](Cc1ccc(O)cc1)C(=O)N[C@@H](Cc1cnc[nH]1)C(=O)NCc1ccccc1 | 3.9
7 | N[C@@H](c1cccc(S(N)(=O)=O)c1)[C@@H](S)C(=O)N[C@@H](Cc1ccc(O)cc1)C(=O)N[C@@H](Cc1c[nH]cn1)C(=O)NCc1ccccc1 | 3
8 | N[C@@H](CCS(N)(=O)=O)[C@H](S)C(=O)N[C@@H](Cc1ccc(O)cc1)C(=O)N[C@@H](Cc1c[nH]cn1)C(=O)NCc1ccccc1 | 6.8
9 | C[C@@H](O)[C@H](NC(=O)[C@H](CCC(=O)O)NC(=O)[C@@H](Cc1ccccc1)NC(=O)C(S)[C@@H](N)CCC(=O)ON)C(=O)O (mixture of isomers) | 100
10 | N[C@@H](CCS(N)(=O)=O)[C@H](S)C(=O)N[C@@H](Cc1ccc(O)cc1)C(=O)N[C@@H](Cc1c[nH]cn1)C(=O)O | 15
11 | NC(=O)CC[C@@H](N)CS | 250
12 | N[C@@H](CCS(N)(=O)=O)[C@@H](S)C(=O)N[C@@H](Cc1ccc(O)cc1)C(=O)N[C@@H](Cc1c[nH]cn1)C(=O)O | 5
13 | N[C@H](c1cccc(S(N)(=O)=O)c1)[C@@H](S)C(=O)N[C@@H](Cc1ccc(O)cc1)C(=O)N[C@@H](Cc1c[nH]cn1)C(=O)NCc1ccccc1 | 6
